Experimental data taken from ChEMBL document CHEMBL4325889, “Natural products hybrids: 3,5,4'-Trimethoxystilbene-5,6,7-trimethoxyflavone chimeric analogs as potential cytotoxic agents against diverse human cancer cells” (Eur J Med Chem, 2019).

Assays:
Assay type in all cases: functional
SF-539 = test: Growth inhibition of human SF539 cells at 10 uM after 48 hrs by SRB assay relative to control; conditions: SF-539, 48 h, read-out: GI
How it was run: (§1)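 Screened at the National Cancer Institute by the standard NCI protocol using the sulforhodamine B assay, which measures cellular protein. Single dose of 10 µM. Result is percent growth inhibition; values above 100% mean cell number fell below the initial population. Values are the average of duplicates.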

HL-60(TB) = test: Growth inhibition of human HL-60(TB) cells at 10 uM after 48 hrs by SRB assay relative to control; conditions: HL-60, 48 h, read-out: GI
How it was run: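 Run at NCI under its standard single-dose protocol against a leukemia cell panel. Cells were exposed to 10 µM; growth was read by sulforhodamine B staining of cellular protein and expressed as % growth inhibition versus untreated control. Values above 100% mean the cell population fell below the starting count (cytocidal). Each value is the average of duplicates.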

OVCAR-8 = test: Growth inhibition of human OVCAR8 cells at 10 uM after 48 hrs by SRB assay relative to control; conditions: OVCAR-8, 48 h, read-out: GI; how it was run: as §1
SF-268 = test: Growth inhibition of human SF268 cells at 10 uM after 48 hrs by SRB assay relative to control; conditions: SF-268, 48 h, read-out: GI; how it was run: as §1
RXF 393 = test: Growth inhibition of human RXF393 cells at 10 uM after 48 hrs by SRB assay relative to control; conditions: RXF 393, 48 h, read-out: GI; how it was run: as §1
HCT-15 = test: Growth inhibition of human HCT15 cells at 10 uM after 48 hrs by SRB assay relative to control; conditions: HCT-15, 48 h, read-out: GI; how it was run: as §1
SNB-19 = test: Growth inhibition of human SNB19 cells at 10 uM after 48 hrs by SRB assay relative to control; conditions: SNB-19, 48 h, read-out: GI
How it was run: (§2)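 NCI screen against its human cancer cell line panel by the standard NCI protocol, SRB protein stain. Single dose of 10 μM. Percent growth inhibition versus control; values above 100% mean the cell population fell below the starting number. Each value is the mean of duplicates.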

SNB-75 = test: Growth inhibition of human SNB75 cells at 10 uM after 48 hrs by SRB assay relative to control; conditions: SNB-75, 48 h, read-out: GI; how it was run: as §2
K562 = test: Growth inhibition of human K562 cells at 10 uM after 48 hrs by SRB assay relative to control; conditions: K562, 48 h, read-out: GI; how it was run: as §1
SK-MEL-2 = test: Growth inhibition of human SK-MEL-2 cells at 10 uM after 48 hrs by SRB assay relative to control; conditions: SK-MEL-2, 48 h, read-out: GI; how it was run: as §1
ACHN = test: Growth inhibition of human ACHN cells at 10 uM after 48 hrs by SRB assay relative to control; conditions: read-out: GI; how it was run: as §1
MCF7 = test: Growth inhibition of human MCF7 cells at 10 uM after 48 hrs by SRB assay relative to control; conditions: MCF7, 48 h, read-out: GI; how it was run: as §1
RPMI-8226 = test: Growth inhibition of human RPMI8226 cells at 10 uM after 48 hrs by SRB assay relative to control; conditions: RPMI-8226, 48 h, read-out: GI; how it was run: as §1
HCT-116 = test: Growth inhibition of human HCT116 cells at 10 uM after 48 hrs by SRB assay relative to control; conditions: HCT-116, 48 h, read-out: GI; how it was run: as §1
HOP-92 = test: Growth inhibition of human HOP92 cells at 10 uM after 48 hrs by SRB assay relative to control; conditions: HOP-92, 48 h, read-out: GI; how it was run: as §1
KM12 = test: Growth inhibition of human KM12 cells at 10 uM after 48 hrs by SRB assay relative to control; conditions: KM12, 48 h, read-out: GI; how it was run: as §1
786-0 = test: Growth inhibition of human 786-0 cells at 10 uM after 48 hrs by SRB assay relative to control; conditions: 786-0, 48 h, read-out: GI; how it was run: as §1
OVCAR-5 = test: Growth inhibition of human OVCAR5 cells at 10 uM after 48 hrs by SRB assay relative to control; conditions: OVCAR-5, 48 h, read-out: GI; how it was run: as §1
NCI/ADR-RES = test: Growth inhibition of human NCI/ADR-RES cells at 10 uM after 48 hrs by SRB assay relative to control; conditions: read-out: GI; how it was run: as §1
UO-31 = test: Growth inhibition of human UO31 cells at 10 uM after 48 hrs by SRB assay relative to control; conditions: UO-31, 48 h, read-out: GI; how it was run: as §2
HOP-62 = test: Growth inhibition of human HOP62 cells at 10 uM after 48 hrs by SRB assay relative to control; conditions: HOP-62, 48 h, read-out: GI; how it was run: as §1
DU-145 = test: Growth inhibition of human DU145 cells at 10 uM after 48 hrs by SRB assay relative to control; conditions: DU-145, 48 h, read-out: GI; how it was run: as §1
UACC-257 = test: Growth inhibition of human UACC257 cells at 10 uM after 48 hrs by SRB assay relative to control; conditions: UACC-257, 48 h, read-out: GI; how it was run: as §2
MDA-MB-468 = test: Growth inhibition of human MDA-MB-468 cells at 10 uM after 48 hrs by SRB assay relative to control; conditions: MDA-MB-468, 48 h, read-out: GI; how it was run: as §1
IGROV-1 = test: Growth inhibition of human IGROV1 cells at 10 uM after 48 hrs by SRB assay relative to control; conditions: IGROV-1, 48 h, read-out: GI; how it was run: as §1
Malme-3M = test: Growth inhibition of human MALME-3M cells at 10 uM after 48 hrs by SRB assay relative to control; conditions: read-out: GI; how it was run: as §1
LOX IMVI = test: Growth inhibition of human LOXIMVI cells at 10 uM after 48 hrs by SRB assay relative to control; conditions: read-out: GI; how it was run: as §1
SK-MEL-28 = test: Growth inhibition of human SK-MEL-28 cells at 10 uM after 48 hrs by SRB assay relative to control; conditions: SK-MEL-28, 48 h, read-out: GI; how it was run: as §1
MOLT-4 = test: Growth inhibition of human MOLT4 cells at 10 uM after 48 hrs by SRB assay relative to control; conditions: MOLT-4, 48 h, read-out: GI; how it was run: as §1
SW-620 = test: Growth inhibition of human SW620 cells at 10 uM after 48 hrs by SRB assay relative to control; conditions: SW-620, 48 h, read-out: GI; how it was run: as §2
PC-3 = test: Growth inhibition of human PC3 cells at 10 uM after 48 hrs by SRB assay relative to control; conditions: PC-3, 48 h, read-out: GI; how it was run: as §1
SN12C = test: Growth inhibition of human SN12C cells at 10 uM after 48 hrs by SRB assay relative to control; conditions: read-out: GI; how it was run: as §1
Hs-578T = test: Growth inhibition of human Hs 578T cells at 10 uM after 48 hrs by SRB assay relative to control; conditions: read-out: GI; how it was run: as §1
CAKI-1 = test: Growth inhibition of human Caki1 cells at 10 uM after 48 hrs by SRB assay relative to control; conditions: CAKI-1, 48 h, read-out: GI; how it was run: as §1

| SMILES | inhibition of growth at 10 µM (SF-539) [%] | inhibition of growth at 10 µM (HL-60(TB)) [%] | inhibition of growth at 10 µM (OVCAR-8) [%] | inhibition of growth at 10 µM (SF-268) [%] | inhibition of growth at 10 µM (RXF 393) [%] | inhibition of growth at 10 µM (HCT-15) [%] | inhibition of growth at 10 µM (SNB-19) [%] | inhibition of growth at 10 µM (SNB-75) [%] | inhibition of growth at 10 µM (K562) [%] | inhibition of growth at 10 µM (SK-MEL-2) [%] | inhibition of growth at 10 µM (ACHN) [%] | inhibition of growth at 10 µM (MCF7) [%] | inhibition of growth at 10 µM (RPMI-8226) [%] | inhibition of growth at 10 µM (HCT-116) [%] | inhibition of growth at 10 µM (HOP-92) [%] | inhibition of growth at 10 µM (KM12) [%] | inhibition of growth at 10 µM (786-0) [%] | inhibition of growth at 10 µM (OVCAR-5) [%] | inhibition of growth at 10 µM (NCI/ADR-RES) [%] | inhibition of growth at 10 µM (UO-31) [%] | further results |
| --- | --- | --- | --- | --- | --- | --- | --- | --- | --- | --- | --- | --- | --- | --- | --- | --- | --- | --- | --- | --- | --- |
| COc1cccc(NC(=O)c2cccc(-c3cc(=O)c4c(O)c(OC)c(OC)cc4o3)c2)c1 | 20.7 | 17.5 | 62.5 | 22.9 | 25.8 | 25.7 | 16.4 | 1.94 | 16.9 | 2.64 | 33.8 | 13.2 | 53.6 | 30.7 | 33.6 | 35.5 | 14.2 | 8.5 | 25.8 | 41.7 | inhibition of growth at 10 µM (HOP-62): 37.5%; inhibition of growth at 10 µM (DU-145): 19.4%; inhibition of growth at 10 µM (UACC-257): 8.74%; inhibition of growth at 10 µM (MDA-MB-468): 46%; inhibition of growth at 10 µM (IGROV-1): 12%; inhibition of growth at 10 µM (Malme-3M): 12.3%; inhibition of growth at 10 µM (LOX IMVI): 36.8%; inhibition of growth at 10 µM (SK-MEL-28): 14.2%; inhibition of growth at 10 µM (MOLT-4): 24.2%; inhibition of growth at 10 µM (SW-620): 18.4%; inhibition of growth at 10 µM (PC-3): 39.3%; inhibition of growth at 10 µM (SN12C): 19%; inhibition of growth at 10 µM (Hs-578T): 45.5%; inhibition of growth at 10 µM (CAKI-1): 32.4% |
| COc1cc2oc(-c3cccc(C(=O)Nc4ccc5c(c4)OCO5)c3)cc(=O)c2c(OC)c1OC | 14.7 | 30.3 | 45.9 | 12.5 | 29 | 28.2 | 5.13 | -1.27 | 25.8 | -2.38 | 10.2 | 17.9 | 79.1 | 27.3 | 21.9 | 32.7 | 7.44 | 16.4 | 35.1 | 41 | inhibition of growth at 10 µM (HOP-62): 26.6%; inhibition of growth at 10 µM (DU-145): 18.7%; inhibition of growth at 10 µM (UACC-257): 5.96%; inhibition of growth at 10 µM (MDA-MB-468): 1.72%; inhibition of growth at 10 µM (IGROV-1): 39.8%; inhibition of growth at 10 µM (Malme-3M): 1.22%; inhibition of growth at 10 µM (LOX IMVI): 81.5%; inhibition of growth at 10 µM (SK-MEL-28): 20.4%; inhibition of growth at 10 µM (MOLT-4): 35.2%; inhibition of growth at 10 µM (SW-620): -4.89%; inhibition of growth at 10 µM (PC-3): 26.5%; inhibition of growth at 10 µM (SN12C): 30.8%; inhibition of growth at 10 µM (Hs-578T): 14%; inhibition of growth at 10 µM (CAKI-1): 27.9% |
